Assays:
Histone deacetylase = test: Inhibition of HDAC in human HeLa cell nuclear extract using Fluor de Lys as substrate incubated with compound for 30 mins by microtiter-plate reading flourimeter analysis; assay type: protein assay
NCI-H23 = test: Growth inhibition of human NCI-H23 cells after 5 days by sulforhodamine B assay; assay type: functional; settings: NCI-H23, 120 h
ACHN = test: Growth inhibition of human ACHN cells after 5 days by sulforhodamine B assay; assay type: functional; settings: 120 h
[1] = Growth inhibition of human HCT15 cells after 5 days by sulforhodamine B assay; assay type: functional; settings: HCT-15, 120 h
C2C12 = test: Induction of RUNX transcriptional activation in mouse C2C12-6xOSE2 cells at 1 uM after 24 hrs by luciferase reporter assay relative to FGF-2; assay type: functional
Procedure, shortened: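 C2C12-6xOSE stable cells grown in DMEM with 10% FBS at 37°C, 5% CO2. Seeded at 1 × 10^4 cells/well; next day treated with compound or FGF-2 (1 µM each). After 24 h, luciferase measured with Bright-Glo. Activity expressed as percent of the FGF-2 positive-control response.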

MDA-MB-231 = test: Growth inhibition of human MDA-MB-231 cells after 5 days by sulforhodamine B assay; assay type: functional; settings: MDA-MB-231, 120 h
[2] = Growth inhibition of human PC3 cells after 5 days by sulforhodamine B assay; assay type: functional; settings: PC-3, 120 h
[3] = Growth inhibition of human NUGC3 cells after 5 days by sulforhodamine B assay; assay type: functional; settings: NUGC-3, 120 h
[4] = Metabolic stability in mouse liver microsomes assessed as compound remaining at 1 uM after 30 mins byLC-ESI/MS/MS analysis in presence of NADPH; assay type: ADME; settings: read-out: Stability
Procedure, shortened: (§1)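 Compound at 1 µM incubated in triplicate with pooled mouse liver microsomes (0.5 mg/ml final) in 0.1 M potassium phosphate, pH 7.4, at 37°C, with or without 1 mM NADPH. Reactions stopped at 0 and 30 min with ice-cold acetonitrile containing internal standard. After centrifugation, supernatant analyzed by LC-ESI/MS/MS; percent remaining from analyte/IS peak-area ratios. Buspirone served as positive control.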

[5] = Metabolic stability in mouse liver microsomes assessed as compound remaining at 1 uM after 30 mins by LC-ESI/MS/MS analysis in absence of NADPH; assay type: ADME; settings: read-out: Stability; procedure, shortened: as §1

Compound	IC50 (Histone deacetylase)	GI50 (NCI-H23)	GI50 (ACHN)	GI50 [1]	Activity (C2C12)	GI50 (MDA-MB-231)	GI50 [2]	GI50 [3]	remaining at 0.5 h, 1 µM [4]	remaining at 0.5 h, 1 µM [5]
O=C(/C=C/c1cccn(CCc2ccncc2)c1=O)NO	> 10 µM	> 10 µM	> 10 µM	> 10 µM	19.6%	> 10 µM	> 10 µM	> 10 µM		
O=C(/C=C/c1cccn(Cc2ccncc2)c1=O)NO	0.42 µM	3.01 µM	9.49 µM	> 10 µM	69.1%	4.92 µM	9.17 µM	9.19 µM		
O=C(/C=C/c1cccn(CCc2cccc(Br)c2)c1=O)NO	0.16 µM	3.3 µM	2 µM	7.29 µM	74%	4.9 µM	3.58 µM	1.99 µM		
COc1ccc(CCCn2cccc(/C=C/C(=O)NO)c2=O)cc1	0.14 µM	1.31 µM	0.98 µM	0.9 µM	97.6%	1.36 µM	1.78 µM	0.97 µM		
O=C(/C=C/c1cccn(Cc2ccc(Br)cc2)c1=O)NO	0.1 µM	3 µM	1.48 µM	4.31 µM	99.2%	2.49 µM	1.88 µM	2.11 µM		
COc1ccc(Cn2cccc(/C=C/C(=O)NO)c2=O)cc1	0.38 µM	5.3 µM	4.73 µM	4.52 µM	84.6%	6.26 µM	4.7 µM	3.88 µM		
O=C(/C=C/c1cccn(CCc2ccccn2)c1=O)NO	3.94 µM	> 10 µM	> 10 µM	> 10 µM	26.7%	> 10 µM	> 10 µM	> 10 µM		
O=C1CC2(CCCC2)CC(=O)N1CCCCN1CCN(c2ncccn2)CC1 [BUSPIRONE]									0.4%	101%
O=C(/C=C/c1cccn(CCCc2cccnc2)c1=O)NO	0.57 µM	5.21 µM	> 10 µM	> 10 µM	30%	> 10 µM	> 10 µM	> 10 µM		
O=C(/C=C/c1cccn(Cc2cccc(Br)c2)c1=O)NO	0.38 µM	3.04 µM	3.03 µM	2.73 µM	91.6%	3.07 µM	4.84 µM	2.78 µM		
O=C(/C=C/c1cccn(Cc2ccccn2)c1=O)NO	0.46 µM	> 10 µM	6.44 µM	> 10 µM	35.6%	> 10 µM	10.2 µM	> 10 µM		
CCOc1cccc(CCn2cccc(/C=C/C(=O)NO)c2=O)c1	0.12 µM	1.81 µM	0.94 µM	0.92 µM	76.9%	1.74 µM	1.34 µM	1.42 µM		
CC(C)(C)c1ccc(Cn2cccc(/C=C/C(=O)NO)c2=O)cc1	0.09 µM	2.81 µM	2.8 µM	2.4 µM	46.4%	2.59 µM	3.04 µM	1.82 µM		
O=C(CCCCCCC(=O)Nc1ccccc1)NO [VORINOSTAT]					80.2%					
CC(C)(C)c1ccc(CCCn2cccc(/C=C/C(=O)NO)c2=O)cc1	0.38 µM	1.78 µM	1.83 µM	1.42 µM	34.4%	2.23 µM	1.48 µM	1.31 µM		
O=C(/C=C/c1cccn(CCCc2ccc(Br)cc2)c1=O)NO	0.21 µM	4.88 µM	4.19 µM	7.45 µM	53.8%	4.38 µM	3.97 µM	4.02 µM		
O=C(/C=C/c1cccn(CCc2ccc(Br)cc2)c1=O)NO	0.36 µM	3.04 µM	2.14 µM	8.6 µM	53.5%	6.39 µM	4.84 µM	2.83 µM		
CCc1ccc(CCCn2cccc(/C=C/C(=O)NO)c2=O)cc1	0.31 µM	2.15 µM	1.71 µM	1.06 µM	14.3%	2.88 µM	1.85 µM	1.74 µM		
CCc1ccc(Cn2cccc(/C=C/C(=O)NO)c2=O)cc1	0.1 µM	2.35 µM	1.54 µM	1.86 µM	74.3%	3.68 µM	2.07 µM	1.67 µM		
O=C(/C=C/c1cccn(Cc2ccccc2Br)c1=O)NO	0.19 µM	2.3 µM	1.53 µM	2.4 µM	86%	1.59 µM	2.88 µM	1.66 µM		
COc1cccc(CCn2cccc(/C=C/C(=O)NO)c2=O)c1	0.07 µM	5.06 µM	2.93 µM	> 10 µM	53.8%	6.94 µM	5.87 µM	2.91 µM		
CCc1ccccc1Cn1cccc(/C=C/C(=O)NO)c1=O	0.23 µM	4.96 µM	3.24 µM	3.93 µM	52.3%	6.95 µM	5.02 µM	5.41 µM		
CCOc1ccccc1CCn1cccc(/C=C/C(=O)NO)c1=O	0.32 µM	4.92 µM	3.59 µM	6.06 µM	30.9%	3.89 µM	4.92 µM	3.92 µM		
O=C(/C=C/c1cccn(Cc2cccnc2)c1=O)NO	0.3 µM	6.7 µM	4.16 µM	7.51 µM	32.3%	10 µM	5.33 µM	5.94 µM		
O=C(/C=C/c1cccn(CCCc2ccccc2Br)c1=O)NO	0.48 µM	1.88 µM	1.92 µM	1.58 µM	162.8%	2.89 µM	1.86 µM	1.5 µM	24.2%	

From ChEMBL document CHEMBL3425447, “Discovery of Orally Available Runt-Related Transcription Factor 3 (RUNX3) Modulators for Anticancer Chemotherapy by Epigenetic Activation and Protein Stabilization” (J Med Chem, 2015)
